The source of these data is PMC8223195 (Molecular Diversity, 2021).

The subject of data set [1] is Z-138 (non-Hodgkin lymphoma). The experiment in a line: IncuCyte real-time proliferation assay, Z-138. Format: cell-based. Particulars: Z-138, 72 h; * mean of two independent experiments ± SEM.
Data set [2] has as its system alpha-tubulin in HEp-2 cells. Put plainly: Tubulin immune fluorescence staining in HEp-2 cells. Type of data set: cell-based, human. The note with it: HEp-2 cells treated for 3 h.
Another data set has as its system LN-229 (glioblastoma). Put plainly: IncuCyte real-time proliferation assay, LN-229. Format: cell-based. The note with it: LN-229, 72 h; * mean of two independent experiments ± SEM.
For data set [3], the system named is HL-60 (acute myeloid leukemia). The experiment in a line: IncuCyte real-time proliferation assay, HL-60. Format: cell-based. Particulars: HL-60, 72 h; * mean of two independent experiments ± SEM.
In data set [4] the test system is peripheral blood mononuclear cells (PBMCs). The experiment in a line: In vitro apoptosis induction assay in PBMC. Particulars: 72 h; for viability of normal PBMCs: PBMC from two healthy donors, 100 to 0.16 µM; for number of apoptotic and dead cells: PBMC, 100 µM, caspase-3/7 and PI. Type of data set: cell-based. The gist of the method: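 Counter-screen on normal PBMCs from two healthy donors. Cells were exposed to graded test-compound concentrations with Caspase-3/7 Green Reagent added. Activated intracellular caspase-3/7 cleaves the reagent at its DEVD motif, marking apoptotic cells. Propidium iodide staining separated dead from live cells. Read-out: numbers of apoptotic and dead cells.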

Data set [5] has as its system DND-41 (acute lymphoblastic leukemia). The experiment in a line: IncuCyte real-time proliferation assay, DND-41. Particulars: DND-41, 72 h; * mean of two independent experiments ± SEM. Format: cell-based.
Data set [6] relates to K-562 (chronic myeloid leukemia). The experiment in a line: IncuCyte real-time proliferation assay, K-562. Format: cell-based. Particulars: K-562, 72 h; * mean of two independent experiments ± SEM.
The test system of a further data set is hCoV-229E. Format: cell-based, human corona virus 229E. The note with it: […]; (*) mean of three independent experiments ± SEM.
The test system of data set [7] is NCI-H460 (lung carcinoma). Put plainly: IncuCyte real-time proliferation assay, NCI-H460. Format: cell-based. Particulars: NCI-H460, 72 h; * mean of two independent experiments ± SEM.
In data set [8] the test system is Capan-1 (pancreatic adenocarcinoma). The experiment in a line: IncuCyte real-time proliferation assay, Capan-1. Format: cell-based. Particulars: Capan-1, 72 h; * mean of two independent experiments ± SEM.
Data set [9] has as its system HCT-116 (colorectal carcinoma). The experiment in a line: IncuCyte real-time proliferation assay, HCT-116. Type of data set: cell-based. Particulars: HCT-116, 72 h; * mean of two independent experiments ± SEM.

Where only a bound is given, the exact number is not on record here.

Broadly, the IC50 is the concentration needed to halve the response being measured. The CC50 is the concentration giving 50% cytotoxicity. A low value points to greater toxicity to the cells. What is called EC50 is the concentration at which the effect is half-maximal.

For the compound `Cc1ccc(C(=O)C2Sc3nnc(-n4nc(C)cc4C)n3NC2c2cc(F)c(F)c(F)c2)cc1` (racemic) [Compound 5j, ( ±)-(3-(3,5-Dimethyl-1H-pyrazol-1-yl)-6-(3,4,5-trifluorophenyl)-6,7-dihydro-5H-[1,2,4]triazole [3,4-b][1,3,4]thiadiazin-7-yl)(p-tolyl)methanone], the half-inhibitory concentration (IC50) in [1] came out at 1900 ± 30 nM; in the data set with LN-229 (glioblastoma), 2700 ± 200 nM; in [3], 13000 ± 2800 nM; in data set [5] it was 2400 ± 400 nM; in [6], 3400 ± 200 nM; in [7], 56000 nM. Further, the IC50 in data set [8] is 2300 ± 200 nM; in data set [9], 2500 ± 90 nM. In data set [2], the polymerization of tubulin result is recorded as “inhibit the polymerization of tubulin in a dose-dependent manner”. Besides, the “viability of normal PBMCs” value in data set [4] is “did not inhibit the viability”. Also, the “number of apoptotic and dead cells” value in data set [4] was “small increase in the number of apoptotic and dead cells”. The cytotoxic concentration (CC50) with HEL 299 cells came out at 23800 nM. Further, the EC50 with hCoV-229E is over 100000 nM.
For `COc1ccc(C(=O)C2Sc3nnc(-n4nc(C)cc4C)n3NC2c2ccco2)cc1` (racemic) [Compound 5q, ( ±)-(3-(3,5-Dimethyl-1H-pyrazol-1-yl)-6-(furan-2-yl)-6,7-dihydro-5H-[1,2,4]triazolo[3,4-b][1,3,4]thiadiazin-7-yl)(4-methoxyphenyl)methanone], the IC50 amounted to 400 ± 5 nM in data set [1]; 700 ± 90 nM in the data set with LN-229 (glioblastoma); 2000 ± 400 nM in data set [3]; 600 ± 200 nM in data set [5]; 2300 ± 1600 nM in [6]; 2500 ± 200 nM in data set [7]. The IC50 in data set [8] came out at 1100 ± 700 nM; in data set [9] it was 1000 ± 400 nM. Besides, the polymerization of tubulin entry in data set [2] was “inhibit the polymerization of tubulin in a dose-dependent manner”. The “viability of normal PBMCs” value in data set [4] is “did not inhibit the viability”. Moreover, the “number of apoptotic and dead cells” value in data set [4] is “small increase in the number of apoptotic and dead cells”. The same compound displayed a CC50 with HEL 299 cells of under 800 nM. In the data set with hCoV-229E, this compound returned an EC50 of over 100000 nM.
On to `COc1ccc(C2=C(C(=O)c3ccc([N+](=O)[O-])cc3)Sc3nnc(-n4nc(C)cc4C)n3N2)c(OC)c1` [Compound 5p, ( ±)-(6-(2,4-dimethoxyphenyl)-3-(3,5-dimethyl-1H-pyrazol-1-yl)-5H-[1,2,4]triazolo[3,4-b][1,3,4]thiadiazin-7-yl)(4-nitrophenyl)methanone], for which the IC50 (in data set [1]; in the data set with LN-229 (glioblastoma); in data set [3]; in data set [5]; in [6]; in data set [7]) was over 100000 nM each time. Further, the IC50 in [8] and in data set [9] was over 100000 nM throughout. Besides, the CC50 in the data set on HEL 299 cells is over 100000 nM. The same compound gave an EC50 in the data set with hCoV-229E of over 100000 nM.
